# What was measured:
# [1] = system: peripheral blood B‐cell populations; test: Peripheral blood B-cell subsets; assay type: in vivo, human; settings: MAD part
# Procedure, shortened: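 Double-blind, placebo-controlled multiple-ascending-dose part in healthy adults aged 18–55 y (BMI 18–32 kg m−2), randomised 3:1 to test compound or placebo. Oral dosing once daily for 14 days at 0.3, 1, 3 or 10 mg, with 14 days of post-dosing follow-up. Peripheral blood B-cell subsets measured and summarised with descriptive statistics.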
# [2] = system: serum immunoglobulin levels; test: Serum immunoglobulins; assay type: in vivo, human; settings: both parts (SAD and MAD)
# Procedure, shortened: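 Healthy adults aged 18–55 y, randomised 3:1 to test compound or placebo, double-blind. Single-ascending-dose part: one oral dose of 0.3, 1, 3, 10 or 30 mg (n = 6 each; placebo n = 10). Multiple-ascending-dose part: oral dosing daily for 14 days at 0.3–10 mg. Serum immunoglobulins measured in both parts and summarised descriptively.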
# EGFR kinases = settings: cited from earlier work
# [3] = preclinical studies; cited from earlier work
# [4] = molecular target: Bruton's tyrosine kinase (BTK) (Homo sapiens, UniProt Q06187); test: BTK occupancy in blood by immunocapture LC–MS/MS; assay type: in vivo; settings: for Time at which BTK occupancy reached steady state: MAD
# Chain of Bruton's tyrosine kinase (BTK) (Q06187 whole entry, the tested form may be a part): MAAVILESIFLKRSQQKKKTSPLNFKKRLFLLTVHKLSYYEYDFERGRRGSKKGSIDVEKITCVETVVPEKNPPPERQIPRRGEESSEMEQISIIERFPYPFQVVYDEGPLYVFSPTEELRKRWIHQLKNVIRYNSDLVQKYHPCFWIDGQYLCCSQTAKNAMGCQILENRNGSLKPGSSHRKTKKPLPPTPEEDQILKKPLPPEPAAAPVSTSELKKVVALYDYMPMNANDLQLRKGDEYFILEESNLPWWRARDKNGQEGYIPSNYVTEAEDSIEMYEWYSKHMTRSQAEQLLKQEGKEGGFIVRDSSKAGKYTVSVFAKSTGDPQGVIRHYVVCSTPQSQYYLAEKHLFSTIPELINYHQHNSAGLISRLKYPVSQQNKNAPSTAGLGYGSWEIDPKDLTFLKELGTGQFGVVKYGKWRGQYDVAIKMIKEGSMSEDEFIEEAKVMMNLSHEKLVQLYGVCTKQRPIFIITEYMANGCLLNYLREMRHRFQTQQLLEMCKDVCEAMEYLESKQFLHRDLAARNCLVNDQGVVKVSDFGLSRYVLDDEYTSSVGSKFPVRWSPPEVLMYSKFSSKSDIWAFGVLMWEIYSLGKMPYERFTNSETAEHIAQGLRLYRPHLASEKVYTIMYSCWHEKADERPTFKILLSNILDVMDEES
# Procedure, shortened: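 Healthy volunteers in SAD and MAD parts (MAD doses 0.3–10 mg). Whole blood in ACD-A was lysed at once in buffer with protease inhibitor and a Cys481-reactive quencher, shaken 1 h at room temperature, and stored ≤−70°C. Anti-BTK bead immunocapture, on-bead trypsin digest, and LC–MS/MS of drug- or quencher-bound Cys481 peptide (residues 467–487). Occupancy = DB/(DB+QB)×100, and total BTK was also derived.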
# BTK = settings: cited from earlier work
# [5] = system: murine models of collagen‐ and collagen antibody–induced arthritis; settings: administered orally once daily (QD); both arthritis models; cited from earlier work
# healthy participants = test: Safety assessment; assay type: in vivo, human; settings: for Dizziness / Dysmenorrhoea / Headache / Myalgia / Nausea / Oral herpes / Rash / Tension headache / Throat irritation / Upper respiratory tract infection: all branebrutinib doses
# [6] = Plasma pharmacokinetics by validated LC–MS/MS; assay type: in vivo, human; settings: for AUC(0-inf) / Cmax / half-life / Tmax / Vd/F: human, plasma; for AUC(0-inf): GM AUCinf; for Cmax: GM Cmax; for Tmax: Median Tmax
# [7] = oral, 0.3 mg, JMAD part (day 14), 0.3 mg QD, n = 6
# [8] = oral, 0.3 mg, MAD part (day 14), 0.3 mg QD, n = 6
# [9] = oral, 1 mg, MAD part (day 14), 1 mg QD, n = 6
# [10] = oral, 1 mg, SAD part (day 1), 1 mg, n = 6
# [11] = oral, 3 mg, JMAD part (day 14), 3 mg QD, n = 6
# [12] = oral, 3 mg, MAD part (day 14), 3 mg QD, n = 6
# [13] = oral, 3 mg, SAD part (day 1), 3 mg, n = 6
# [14] = oral, 10 mg, JMAD part (day 14), 10 mg QD, n = 6
# [15] = oral, 10 mg, MAD part (day 14), 10 mg QD, n = 5
# [16] = oral, 10 mg, SAD part (day 1), 10 mg, n = 6
# [17] = oral, 30 mg, SAD part (day 1), 30 mg, n = 6
smiles,measurement,setting,value
CC#CC(=O)N[C@H]1CCCN(c2c(F)cc(C(N)=O)c3[nH]c(C)c(C)c23)C1 [Branebrutinib],Effect on peripheral blood B‐cell populations,[1],no obvious effect
same,Effect on serum immunoglobulin levels,[2],no obvious effect
same,Activity against EGFR kinases,EGFR kinases; in vitro assessment,lacks activity
same,Brain penetration,[3],< 5 % of plasma concentration
same,Time at which BTK occupancy reached steady state,[4]; 0.3‐mg dose group,14 days
same,Time at which BTK occupancy reached steady state,[4]; 10‐mg dose group,1 days
same,Doses projected to be efficacious (BTK occupancy >90% at steady state),"[4]; at steady state, QD",≥ 1 mg
same,Selectivity for BTK over 4 related Tec family kinases,BTK,< 5000 fold
same,Selectivity for BTK over 240 other kinases,BTK,> 5000 fold
same,Doses at which maximal efficacy was observed,[5],≥ 0.5 mg/kg
same,Dizziness,"healthy participants; JMAD part, n = 18",0 (0.0) n (%)
same,Dysmenorrhoea,"healthy participants; JMAD part, n = 18",2 (11.1) n (%)
same,Headache,"healthy participants; JMAD part, n = 18",1 (5.6) n (%)
same,Myalgia,"healthy participants; JMAD part, n = 18",0 (0.0) n (%)
same,Nausea,"healthy participants; JMAD part, n = 18",0 (0.0) n (%)
same,Oral herpes,"healthy participants; JMAD part, n = 18",0 (0.0) n (%)
same,Rash,"healthy participants; JMAD part, n = 18",0 (0.0) n (%)
same,Tension headache,"healthy participants; JMAD part, n = 18",0 (0.0) n (%)
same,Throat irritation,"healthy participants; JMAD part, n = 18",0 (0.0) n (%)
same,Upper respiratory tract infection,"healthy participants; JMAD part, n = 18",0 (0.0) n (%)
same,"Serious AE (psychosis) leading to study discontinuation, number","healthy participants; MAD part, 10‐mg cohort, Day 10, considered not related to study drug",1
same,Any AE,"healthy participants; MAD part, QD 14 days, all branebrutinib doses 0.3-10 mg, n = 24",17 (70.8) n (%)
same,Dizziness,"healthy participants; MAD part, n = 24",0 (0.0) n (%)
same,Dysmenorrhoea,"healthy participants; MAD part, n = 24",0 (0.0) n (%)
same,Headache,"healthy participants; MAD part, n = 24",8 (33.3) n (%)
same,Myalgia,"healthy participants; MAD part, n = 24",0 (0.0) n (%)
same,Nausea,"healthy participants; MAD part, n = 24",2 (8.3) n (%)
same,Oral herpes,"healthy participants; MAD part, n = 24",3 (12.5) n (%)
same,Rash,"healthy participants; MAD part, n = 24",0 (0.0) n (%)
same,Tension headache,"healthy participants; MAD part, n = 24",2 (8.3) n (%)
same,Throat irritation,"healthy participants; MAD part, n = 24",0 (0.0) n (%)
same,Upper respiratory tract infection,"healthy participants; MAD part, n = 24",4 (16.7) n (%)
same,Dizziness,"healthy participants; SAD part, n = 30",3 (10.0) n (%)
same,Dysmenorrhoea,"healthy participants; SAD part, n = 30",2 (6.7) n (%)
same,Headache,"healthy participants; SAD part, n = 30",4 (13.3) n (%)
same,Myalgia,"healthy participants; SAD part, n = 30",2 (6.7) n (%)
same,Nausea,"healthy participants; SAD part, n = 30",2 (6.7) n (%)
same,Oral herpes,"healthy participants; SAD part, n = 30",1 (3.3) n (%)
same,Rash,"healthy participants; SAD part, n = 30",2 (6.7) n (%)
same,Tension headache,"healthy participants; SAD part, n = 30",0 (0.0) n (%)
same,Throat irritation,"healthy participants; SAD part, n = 30",2 (6.7) n (%)
same,Upper respiratory tract infection,"healthy participants; SAD part, n = 30",3 (10.0) n (%)
same,Any AE,"healthy participants; SAD part, single dose, all branebrutinib doses 0.3-30 mg, n = 30",18 (60.0) n (%)
same,Dose‐related trend in AEs,healthy participants; across both parts of the trial,no dose‐related trend
same,Tolerability,healthy participants; single or multiple doses in healthy participants,well tolerated
same,GM CLT/F (apparent total body clearance),"[6]; JMAD part (day 14), 0.3 mg QD, n = 5",94.0 (n = 5) L/hr
same,GM CLT/F (apparent total body clearance),"[6]; JMAD part (day 14), 3 mg QD, n = 6",109 (n = 6) L/hr
same,GM CLT/F (apparent total body clearance),"[6]; JMAD part (day 14), 10 mg QD, n = 6",72.2 (n = 6) L/hr
same,GM CLT/F (apparent total body clearance),"[6]; MAD part (day 14), 0.3 mg QD, n = 5",81.3 (n = 5) L/hr
same,GM CLT/F (apparent total body clearance),"[6]; MAD part (day 14), 1 mg QD, n = 6",95.5 (n = 6) L/hr
same,GM CLT/F (apparent total body clearance),"[6]; MAD part (day 14), 3 mg QD, n = 6",98.1 (n = 6) L/hr
same,GM CLT/F (apparent total body clearance),"[6]; MAD part (day 14), 10 mg QD, n = 5",99.5 (n = 5) L/hr
same,Accumulation following administration of multiple doses,"[6]; MAD, QD 14 days",No accumulation
same,GM CLT/F (apparent total body clearance),"[6]; SAD part (day 1), 0.3 mg single oral dose, n = 6",126 L/h
same,GM CLT/F (apparent total body clearance),"[6]; SAD part (day 1), 1 mg, n = 6",124 L/h
same,GM CLT/F (apparent total body clearance),"[6]; SAD part (day 1), 3 mg, n = 6",122 L/h
same,GM CLT/F (apparent total body clearance),"[6]; SAD part (day 1), 10 mg, n = 6",99.6 L/h
same,GM CLT/F (apparent total body clearance),"[6]; SAD part (day 1), 30 mg, n = 6",106 L/h
same,Time to drop to undetectable plasma levels,[6]; after single or multiple doses,≤ 24 h
same,AUC(0-inf),"[6]; oral, 0.3 mg, JMAD part (day 14), 0.3 mg QD, n = 5",3.2 ng·h/mL
same,AUC(0-inf),"[6]; oral, 0.3 mg, MAD part (day 14), 0.3 mg QD, n = 5",3.7 ng·h/mL
same,Cmax,[6]; [7],2 ng/mL
same,Cmax,[6]; [8],2.2 ng/mL
same,half-life,"[6]; oral, 0.3 mg, Mean t1/2, JMAD part (day 14), 0.3 mg QD, n = 5",54.6 min
same,half-life,"[6]; oral, 0.3 mg, Mean t1/2, MAD part (day 14), 0.3 mg QD, n = 5",78 min
same,Tmax,[6]; [7],30 min
same,Tmax,[6]; [8],60 min
same,Vd/F,"[6]; oral, 1 mg",255 L
same,AUC(0-inf),[6]; [9],10.5 ng·h/mL
same,AUC(0-inf),[6]; [10],8.1 ng·h/mL
same,Cmax,[6]; [9],5.9 ng/mL
same,Cmax,[6]; [10],4.6 ng/mL
same,half-life,"[6]; oral, 1 mg, Mean t1/2, MAD part (day 14), 1 mg QD, n = 6",99.6 min
same,half-life,"[6]; oral, 1 mg, Mean t1/2, SAD part (day 1), 1 mg, n = 6",95.4 min
same,Tmax,[6]; [9],30 min
same,Tmax,[6]; [10],30 min
same,Vd/F,"[6]; oral, 3 mg",304 L
same,AUC(0-inf),[6]; [11],27.4 ng·h/mL
same,AUC(0-inf),[6]; [12],30.6 ng·h/mL
same,AUC(0-inf),[6]; [13],24.5 ng·h/mL
same,Cmax,[6]; [11],16.3 ng/mL
same,Cmax,[6]; [12],17.8 ng/mL
same,Cmax,[6]; [13],14.2 ng/mL
same,half-life,"[6]; oral, 3 mg, Mean t1/2, JMAD part (day 14), 3 mg QD, n = 6",90.6 min
same,half-life,"[6]; oral, 3 mg, Mean t1/2, MAD part (day 14), 3 mg QD, n = 6",98.4 min
same,half-life,"[6]; oral, 3 mg, Mean t1/2, SAD part (day 1), 3 mg, n = 6",104 min
same,Tmax,[6]; [11],30 min
same,Tmax,[6]; [12],30 min
same,Tmax,[6]; [13],48 min
same,Vd/F,"[6]; oral, 10 mg",221 L
same,AUC(0-inf),[6]; [14],139 ng·h/mL
same,AUC(0-inf),[6]; [15],101 ng·h/mL
same,AUC(0-inf),[6]; [16],100 ng·h/mL
same,Cmax,[6]; [14],97.2 ng/mL
same,Cmax,[6]; [15],60.5 ng/mL
same,Cmax,[6]; [16],66.6 ng/mL
same,half-life,"[6]; oral, 10 mg, Mean t1/2, JMAD part (day 14), 10 mg QD, n = 6",102 min
same,half-life,"[6]; oral, 10 mg, Mean t1/2, MAD part (day 14), 10 mg QD, n = 5",104 min
same,half-life,"[6]; oral, 10 mg, Mean t1/2, SAD part (day 1), 10 mg, n = 6",93.6 min
same,Tmax,[6]; [14],30 min
same,Tmax,[6]; [15],30 min
same,Tmax,[6]; [16],30 min
same,Vd/F,"[6]; oral, 30 mg",245 L
same,AUC(0-inf),[6]; [17],282 ng·h/mL
same,Cmax,[6]; [17],179 ng/mL
same,half-life,"[6]; oral, 30 mg, Mean t1/2, SAD part (day 1), 30 mg, n = 6",97.8 min
same,Tmax,[6]; [17],30 min
same,Vd/F,"[6]; po, 0.3 mg",216 L
same,Trough observed concentrations,"[6]; multiple doses, LLOQ 0.100 ng mL^−1",below the LLOQ
same,Systemic exposure vs dose,[6]; single or multiple doses,dose‐proportional
"C=CC(=O)N1CCC[C@@H](n2nc(-c3ccc(Oc4ccccc4)cc3)c3c(N)ncnc32)C1 [ibrutinib, reference compound]",Inhibition of the EGFR family of kinases,EGFR kinases,potent irreversible inhibitor
